The nature of assay [1]: reducers of endogenous Her2 protein level, primary screen, SKBR3 breast tumor cells, AlphaScreen, ATP viability (AID 461;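 active = Her2 level under about 52% in both replicate screens, with viability over 70% of control, limit read from the data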;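 as to Her2 level: lower value means less Her2 protein in the cells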;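 as to viability: percent of carrier control wells set as 100% viability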). The conditions noted are these: 18-24 h, measured here: SKBR3 viability, ATP luminescence, at 10 µM.
Assay [2] addresses Receptor tyrosine-protein kinase erbB-2 (Homo sapiens) (UniProt P04626). The assay is described as above. The note with it: 18-24 h, at 10 µM, stronger effect = lower value.
Assay [3] is described as follows: SK-BR-3 cell growth inhibitors, pilot screen, 24 h, human (AID 572;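 active = viability at or below 10% of carrier control in both of two separate runs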;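 also: compound exposure lasted between 18 and 24 h rather than exactly 24 h; 100% = carrier-treated control wells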). The note with it: SK-BR-3 viability, CellTiter-Glo luminescence, at 10 µM, stronger effect = lower value. For orientation: ATP-based viability assays read luminescence as a measure of living cells.
A short description of assay [4]: HUVEC growth inhibition – cell-based, human, primary screen (AID 575;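 active = viability at or below 30% in both replicate assays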;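 also: 100% = median of untreated cell wells with 0.1% DMSO on each plate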). The conditions noted are these: HUVEC proliferation, CellTiter-Glo luminescence, 72 h; at 10 µM; stronger effect = lower value. The essentials:
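Test system: primary human umbilical vein endothelial cells. Quantity: 1250 cells/well. Compound: single 10 µM dose, 0.1% DMSO, from 5x medium stock. Timing: 72 h treatment at 37 °C. Detection: ATP-based CellTiter-Glo luminescent read. Benchmarks: vehicle and MePR control wells. Format: 384-well plates coated with collagen.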

A short description of assay [5]: growth inhibitors of H69AR lung tumor, primary screen, human, duplicate replicates (AID 580).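 Also: 100% = mean luminescence of untreated wells and 0% = no signal.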 The note with it: H69AR lung tumor cells viability, ATP luminescence, 72 h; at 10 µM; stronger effect = lower value.
The nature of assay [6]: reversal of MRP1-mediated doxorubicin resistance, pilot screen, H69AR cells, doxorubicin co-treatment (AID 601;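 active = viability loss from added drug above about 55%, and viability with drug at most 40%, in both replicates, limit read from the data, passing the limit was not always enough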). The conditions noted are these: CellTiter-Glo, 72 h, at 10 µM; for differential viability (reversal): stronger effect = higher value.
A short description of assay [7]: 384-well plate pilot, post-Golgi transport modulator project, inhibition of yeast transport mutant growth (AID 636; in the data active = inhibition above about 31%). The conditions noted are these: absorbance 615 nm, about 18 h, stronger effect = higher value.
Assay [8] in a line: growth suppression of yeast trafficking mutant, preliminary HTS, modulators of trafficking downstream of Golgi apparatus project, 1536-format plate, OD 615 nm (AID 637; in the data active = inhibition above about 30%). The conditions noted are these: yeast transport mutant growth, absorbance 615 nm, 18 h; stronger effect = higher value.
Where [9] appears, read: H69AR cells + 2 uM doxorubicin, measured here: viability with 2 uM doxorubicin, stronger effect = lower value.
[10] abbreviates: H69AR cells, compound alone cytotoxicity.

As usually defined, the viability is a read-out of living cells in per cent, often relative to untreated cells. The term inhibition denotes the relative decrease from the control value, in per cent.

Activity calls are given as the source filed them.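 The calls were made as follows, unless noted: active = viability at or under a set limit in both replicates, limit being median viability minus 3 SD (cut at about 48% in these data, passing the limit was not always enough); inconclusive = at or under the limit in just one replicate; inactive = at or above the limit in both replicates.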

Receptor tyrosine-protein kinase erbB-2 (Homo sapiens), sequence (P04626 whole entry, looked up): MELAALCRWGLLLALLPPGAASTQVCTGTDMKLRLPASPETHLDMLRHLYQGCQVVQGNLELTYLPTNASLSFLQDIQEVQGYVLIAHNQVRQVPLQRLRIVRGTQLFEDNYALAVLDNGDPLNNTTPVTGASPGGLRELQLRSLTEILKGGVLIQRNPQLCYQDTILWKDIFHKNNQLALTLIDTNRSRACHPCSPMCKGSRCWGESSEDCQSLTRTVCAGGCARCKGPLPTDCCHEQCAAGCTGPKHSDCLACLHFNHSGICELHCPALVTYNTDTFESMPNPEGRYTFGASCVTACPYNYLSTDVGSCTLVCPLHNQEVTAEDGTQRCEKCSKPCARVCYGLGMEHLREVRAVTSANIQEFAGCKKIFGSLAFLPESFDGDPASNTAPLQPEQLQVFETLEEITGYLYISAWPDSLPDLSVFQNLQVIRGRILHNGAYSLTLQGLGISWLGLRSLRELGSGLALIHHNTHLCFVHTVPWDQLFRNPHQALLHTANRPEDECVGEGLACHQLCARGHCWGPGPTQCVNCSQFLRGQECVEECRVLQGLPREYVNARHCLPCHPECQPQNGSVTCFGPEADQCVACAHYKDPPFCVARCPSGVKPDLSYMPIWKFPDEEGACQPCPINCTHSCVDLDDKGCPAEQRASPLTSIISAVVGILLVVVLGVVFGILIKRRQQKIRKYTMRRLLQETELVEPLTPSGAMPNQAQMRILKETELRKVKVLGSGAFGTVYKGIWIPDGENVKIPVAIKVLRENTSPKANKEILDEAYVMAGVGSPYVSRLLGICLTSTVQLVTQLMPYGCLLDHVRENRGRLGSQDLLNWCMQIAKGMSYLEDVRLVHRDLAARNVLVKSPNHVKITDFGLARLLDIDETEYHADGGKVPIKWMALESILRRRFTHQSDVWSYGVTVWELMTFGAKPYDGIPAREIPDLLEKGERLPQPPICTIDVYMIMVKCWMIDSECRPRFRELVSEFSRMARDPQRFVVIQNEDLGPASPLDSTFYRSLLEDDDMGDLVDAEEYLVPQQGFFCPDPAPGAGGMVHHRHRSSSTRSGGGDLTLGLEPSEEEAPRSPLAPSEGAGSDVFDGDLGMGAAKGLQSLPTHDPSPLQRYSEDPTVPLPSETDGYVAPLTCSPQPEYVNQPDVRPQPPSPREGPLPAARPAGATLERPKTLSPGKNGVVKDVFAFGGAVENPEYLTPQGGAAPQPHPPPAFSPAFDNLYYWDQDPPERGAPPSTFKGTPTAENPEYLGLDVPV

Take `COc1ccccc1NC(=O)CSc1nnc(-c2ccncc2)n1CC1CCCO1` (stereo not given): the viability in assay [1] is 97%; in assay [3], 97% (inactive); in assay [4], 103% (inactive); in assay [5], 96.7% (inactive); in assay [6] (setting [9]), 90.1%; in assay [6] (setting [10]) it was 96.7%. Also, in assay [2], the Her2 level was 91% (inactive). In assay [6] (H69AR cells + 2 uM doxorubicin), the differential viability (reversal) was 6.53% (inactive). The inhibition was -5.33% (inactive) in assay [7] and -3.81% (inactive) in assay [8].
For the compound `COC(=O)c1ccccc1NC(=O)C1CC(=O)N(c2ccccc2)C1` (stereo not given), the viability in assay [1] was 122%; in assay [3] it was 122% (inactive); in assay [4], 114% (inactive); in assay [5] it was 102% (inactive); in assay [6] (setting [9]), 80.9%; in assay [6] (setting [10]), 102%. Further, in assay [2], the Her2 level is 96% (inactive). In addition, the differential viability (reversal) in assay [6] (H69AR cells + 2 uM doxorubicin) is 20.8% (inactive). Further, the figures for the inhibition in assay [7] and in assay [8] were -6.27% (inactive) and 6.77% (inactive), respectively.
With `CCOc1ccc(C(=O)N(Cc2ccc(N(C)C)cc2)C2CCS(=O)(=O)C2)cc1` (stereo not given), the viability in assay [1] is 114%; in assay [3] it was 114% (inactive); in assay [4], 101% (inactive); in assay [5] it was 88.1% (inactive); in assay [6] (setting [9]), 105%; in assay [6] (setting [10]) it was 88.1%. In assay [2], the Her2 level was 121% (inactive). For the same compound, the differential viability (reversal) in assay [6] (H69AR cells + 2 uM doxorubicin) is -16.6% (inactive). Besides, the inhibition was -1.18% (inactive) in assay [7] and 2.79% (inactive) in assay [8].
On to `O=C(Nc1ccc2snnc2c1)N1CCSCC1`, for which the viability in assay [1] is 108%; in assay [3], 108% (inactive); in assay [4], 103% (inactive); in assay [5], 98.9% (inactive); in assay [6] (setting [9]) it was 96.2%; in assay [6] (setting [10]) it was 98.9%. Besides, in assay [2], the Her2 level is 104% (inactive). Further, in assay [6] (H69AR cells + 2 uM doxorubicin), the differential viability (reversal) is 2.63% (inactive). The inhibition is 0.77% (inactive) in assay [7] and -0.5% (inactive) in assay [8].
Turning to `O=C(COC(=O)c1ccccc1Oc1ccccc1)NC1CCS(=O)(=O)C1` (stereo not given), the viability in assay [1] is 107%; in assay [3], 107% (inactive); in assay [4], 98.8% (inactive); in assay [5], 90% (inactive); in assay [6] (setting [9]) it was 98.6%; in assay [6] (setting [10]), 90%. Also, the Her2 level in assay [2] is 104% (inactive). Besides, the differential viability (reversal) in assay [6] (H69AR cells + 2 uM doxorubicin) was -8.6% (inactive). For the same compound, the results for the inhibition in assay [7] and in assay [8] were 0.54% (inactive) and -5.57% (inactive), respectively.
On to `COc1ccc(S(=O)(=O)N2CCN(C3CCCCCCC3)CC2)cc1`, for which the viability in assay [1] is 87.5%; in assay [3], 87.5% (inactive); in assay [4], 106% (inactive); in assay [5] it was 93.9% (inactive); in assay [6] (setting [9]), 100%; in assay [6] (setting [10]) it was 93.9%. Also, the Her2 level in assay [2] was 89.5% (inactive). The differential viability (reversal) in assay [6] (H69AR cells + 2 uM doxorubicin) was -6.63% (inactive). Further, the inhibition in assay [7] is -2.11% (inactive); in assay [8], -0.98% (inactive).
With `CC1CCCCC1NC(=O)C1CCN(C(=O)NC2CCCCC2)CC1` (stereo not given), the viability in assay [1] is 94.5%; in assay [3], 94.5% (inactive); in assay [4], 90.8% (inactive); in assay [5], 102% (inactive); in assay [6] (setting [9]), 95.3%; in assay [6] (setting [10]) it was 102%. Besides, in assay [2], the Her2 level is 108% (inactive). Also, the differential viability (reversal) in assay [6] (H69AR cells + 2 uM doxorubicin) was 6.41% (inactive). Besides, the inhibition in assay [7] was -0.78% (inactive); in assay [8] it was 0.17% (inactive).
Turning to `COc1ccc(CN(CC(=O)NCC2CCCO2)C(=O)CNS(=O)(=O)c2ccc(C)cc2)cc1` (stereo not given), the viability in assay [1] was 107%; in assay [3], 107% (inactive); in assay [4], 96.3% (inactive); in assay [5], 97.2% (inactive); in assay [6] (setting [9]), 95%; in assay [6] (setting [10]), 97.2%. Also, the Her2 level in assay [2] was 102% (inactive). In addition, the differential viability (reversal) in assay [6] (H69AR cells + 2 uM doxorubicin) was 2.2% (inactive). Also, the values for the inhibition in assay [7] and in assay [8] were -0.53% (inactive) and -6.23% (inactive), respectively.
For the compound `C=CCN(C(=O)CNS(=O)(=O)c1ccccc1)C(C(=O)NCCOC)c1ccncc1` (stereo not given), the viability in assay [1] was 100%; in assay [3], 100% (inactive); in assay [4], 97.6% (inactive); in assay [5] it was 102% (inactive); in assay [6] (setting [9]), 96.3%; in assay [6] (setting [10]), 102%. Besides, the Her2 level in assay [2] was 103% (inactive). Moreover, the differential viability (reversal) in assay [6] (H69AR cells + 2 uM doxorubicin) was 5.81% (inactive). The inhibition in assay [7] is -4.27% (inactive); in assay [8] it was -9.84% (inactive).
As for `COc1ccc(C)cc1NC(=O)CSc1nnnn1Cc1ccccc1`, the viability in assay [1] is 83%; in assay [3], 83% (inactive); in assay [4] it was 82.1% (inactive); in assay [5] it was 96.8% (inactive); in assay [6] (setting [9]), 90.8%; in assay [6] (setting [10]), 96.8%. In assay [2], the Her2 level is 96.5% (inactive). In addition, the differential viability (reversal) in assay [6] (H69AR cells + 2 uM doxorubicin) was 6% (inactive). Besides, the inhibition in assay [7] was -1.49% (inactive); in assay [8], -2.62% (inactive).
Turning to `CCOc1ccc(S(=O)(=O)Nc2ccccc2C(=O)Nc2ccccc2N2CCOCC2)cc1`, the viability was 104% in assay [1]; 104% (inactive) in assay [3]; 74.5% (inactive) in assay [4]; 93.4% (inactive) in assay [5]; 90.7% in assay [6] (setting [9]); 93.4% in assay [6] (setting [10]). Also, the Her2 level in assay [2] is 97.5% (inactive). In addition, the differential viability (reversal) in assay [6] (H69AR cells + 2 uM doxorubicin) was 2.71% (inactive). In addition, the inhibition was -6.67% (inactive) in assay [7] and 3.06% (inactive) in assay [8].
With `O=C(CSc1ncnc2c1oc1ccccc12)NCc1ccco1`, the viability is 140% in assay [1]; 140% (inactive) in assay [3]; 83.7% (inactive) in assay [4]; 76.4% (inactive) in assay [5]; 82.1% in assay [6] (setting [9]); 76.4% in assay [6] (setting [10]). The Her2 level in assay [2] was 60% (inactive). Also, in assay [6] (H69AR cells + 2 uM doxorubicin), the differential viability (reversal) is -5.7% (inactive). For the same compound, the inhibition in assay [7] was -6.27% (inactive); in assay [8] it was 2.62% (inactive).
`O=C(CSc1nnc(CNC(=O)c2cccs2)o1)NC1CCCC1`: the viability in assay [1] was 102%; in assay [3], 102% (inactive); in assay [4] it was 102% (inactive); in assay [5], 82.4% (inactive); in assay [6] (setting [9]) it was 83.2%; in assay [6] (setting [10]) it was 82.4%. The Her2 level in assay [2] was 100% (inactive). Moreover, the differential viability (reversal) in assay [6] (H69AR cells + 2 uM doxorubicin) was -0.76% (inactive). The inhibition in assay [7] is -0.26% (inactive); in assay [8], -1.17% (inactive).
With `CCC(CC)C(=O)Nc1cccc(C(=O)NCc2ccco2)c1`, the viability in assay [1] is 94%; in assay [3] it was 94% (inactive); in assay [4] it was 100% (inactive); in assay [5] it was 69.1% (inactive); in assay [6] (setting [9]), 89.6%; in assay [6] (setting [10]) it was 69.1%. The Her2 level in assay [2] is 104% (inactive). The differential viability (reversal) in assay [6] (H69AR cells + 2 uM doxorubicin) is -20.5% (inactive). For the same compound, the inhibition in assay [7] was -3.24% (inactive); in assay [8], -1.64% (inactive).
For the compound `CC1CCN(C(=O)Cn2c(=O)oc3ccccc32)CC1`, the viability in assay [1] was 86.5%; in assay [3], 86.5% (inactive); in assay [4], 95.1% (inactive); in assay [5] it was 90.7% (inactive); in assay [6] (setting [9]), 84.5%; in assay [6] (setting [10]), 90.7%. For the same compound, in assay [2], the Her2 level is 108% (inactive). The differential viability (reversal) in assay [6] (H69AR cells + 2 uM doxorubicin) is 6.24% (inactive). Besides, the inhibition in assay [7] is 0.53% (inactive); in assay [8], -6.55% (inactive).

Values taken from PubChem BioAssay.
